Reference: ChEMBL document CHEMBL1124744, “Development of a novel series of (2-quinolinylmethoxy)phenyl-containing compounds as high-affinity leukotriene D4 receptor antagonists. 2. Effects of an additional phenyl ring on receptor affinity” (J Med Chem, 1990)

What was measured:
[1] = target: T1, Cysteinyl leukotriene receptor 1 (Cavia porcellus, UniProt Q2NNR5); assay: Binding affinity against Cysteinyl leukotriene D4 receptor from guinea pig trachea using [3H]LTD4; conditions: read-out: pA2 (converted)
T1 sequence (Q2NNR5 whole entry): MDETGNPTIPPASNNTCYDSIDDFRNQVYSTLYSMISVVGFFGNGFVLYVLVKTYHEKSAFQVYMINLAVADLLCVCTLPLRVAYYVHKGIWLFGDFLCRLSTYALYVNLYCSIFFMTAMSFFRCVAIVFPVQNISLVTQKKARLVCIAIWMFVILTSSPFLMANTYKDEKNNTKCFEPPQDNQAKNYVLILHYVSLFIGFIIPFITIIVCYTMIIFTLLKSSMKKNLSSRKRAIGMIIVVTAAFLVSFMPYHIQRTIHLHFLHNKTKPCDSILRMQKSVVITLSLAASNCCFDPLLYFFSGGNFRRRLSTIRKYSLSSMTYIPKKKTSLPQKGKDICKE

[2] = target: T1, Cysteinyl leukotriene receptor 1; assay: Binding affinity against Cysteinyl leukotriene D4 receptor from guinea pig lung was determined using [3H]-LTD4 (0.2 nM)
Method in brief: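 Guinea pig lung membranes were used in a radioligand competition assay against 0.2 nM [3H]LTD4, with compounds at multiple concentrations. IC50 was determined graphically and converted to Ki. Values are means ± SEM of N separate experiments.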

[3] = species on record: Cavia porcellus; assay: Oral activity expressed as percent inhibition in leukotriene mediated anaphylaxis assay in guinea pig at 10 uM; format: functional
Method in brief: (§1)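 Guinea pigs immunized with ovalbumin were pretreated with pyrilamine, propranolol and indomethacin. Compounds were given orally 1 h before aerosol antigen challenge. Six animals were used per dose. ED50 was determined from at least three doses; single doses are reported as % inhibition in mg/kg.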

[4] = species on record: Cavia porcellus; assay: Inhibition of LTC4-induced contractions from guinea pig peripheral lung strips; format: functional
Method in brief: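 Guinea pig peripheral lung strips were contracted with 0.2 nM LTC4, and inhibition was measured. IC50 was determined graphically; values are means ± SEM of N separate experiments.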

[5] = species on record: Cavia porcellus; assay: Oral activity expressed as percent inhibition in leukotriene mediated anaphylaxis assay in guinea pig at 30 uM; format: functional; method in brief: as §1
[6] = species on record: Cavia porcellus; assay: Oral activity expressed as percent inhibition in LTD4-induced wheal assay in guinea pig at 18 uM; format: functional; conditions: in the assay text read “18 mg/kg” for “18 uM”
Method in brief: (§2)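 In guinea pigs, compounds were given orally 1 h before intradermal injection of 100 ng LTD4, and wheal inhibition was measured. Five animals were used per dose. ED50 was determined from at least three doses; single doses are reported as % inhibition in mg/kg.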

[7] = species on record: Cavia porcellus; assay: Oral activity expressed as effective dose in LTD4-induced wheal assay in guinea pig; format: functional; method in brief: as §2
[8] = target: T1, Cysteinyl leukotriene receptor 1; assay: Binding affinity against Cysteinyl leukotriene D4 receptor from guinea pig lung was determined using [3H]LTD4
Method in brief: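 Guinea pig lung membranes; competition against 0.2 nM [3H]LTD4 with test compounds at multiple concentrations. IC50 was determined graphically and converted to Ki. Values are means ± SEM of N separate experiments.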

[9] = species on record: Cavia porcellus; assay: Oral activity expressed as effective dose in leukotriene mediated anaphylaxis assay in guinea pig; format: functional; method in brief: as §1
[10] = species on record: Cavia porcellus; assay: Oral activity expressed as percent inhibition in LTD4-induced wheal assay in guinea pig at 3 uM; format: functional; method in brief: as §2
[11] = species on record: Cavia porcellus; assay: Oral activity expressed as percent inhibition in LTD4-induced wheal assay in guinea pig at 9 uM; format: functional; method in brief: as §2
[12] = species on record: Cavia porcellus; assay: Oral activity expressed as percent inhibition in LTD4-induced wheal assay in guinea pig at 13 uM; format: functional
[13] = target: T2, Cysteinyl leukotriene receptor 1 (Cavia porcellus) (UniProt Q2NNR5); assay: Binding affinity against Cysteinyl leukotriene D4 receptor from guinea pig lung was determined using [3H]LTD4 (0.2 nM) at compound concentration of 1 uM
T2 sequence (whole entry): T1 sequence (Q2NNR5 whole entry)

[14] = target: T1, Cysteinyl leukotriene receptor 1; assay: Inhibitory concentration of compound against binding of Cysteinyl leukotriene D4 receptor from guinea pig lung using [3H]LTD4
[15] = species on record: Cavia porcellus; assay: Inhibits leukotriene D4 in guinea pig by wheal essay at 9 uM concentration; format: functional; method in brief: as §2
[16] = species on record: Cavia porcellus; assay: Inhibits leukotriene mediated anaphylaxis in guinea pig at 60 uM concentration; format: functional; method in brief: as §1

Row | SMILES | Ki [2] | IC50 [4] | Inhibition [5] | also measured
1 | CN(C)C(=O)CCSC(SCCC(=O)O)c1cccc(/C=C/c2ccc3ccc(Cl)cc3n2)c1 (centres undefined) [MK-571] | – | – | – | Kb [1]: 1 nM
2 | O=C(O)c1ccc(COc2cccc(OCc3ccc4ccccc4n3)c2)cc1 | 90 nM | 75 nM | – | –
3 | c1cc(OCc2cccc(OCc3nn[nH]n3)c2)cc(OCc2ccc3ccccc3n2)c1 | 13 nM | 24 nM | 64% | Inhibition [6]: 37%
4 | O=S(=O)(Nc1cccc(OCc2ccc3ccccc3n2)c1)C(F)(F)F [RITOLUKAST] | – | – | – | Ki [8]: 35 nM
5 | COc1cc(OCc2cccc(OCc3ccc4ccccc4n3)c2)cc(-c2nnn[nH]2)c1 | 10 nM | – | – | –
6 | c1cc(OCc2ccc3ccccc3n2)cc(OCc2ccccc2OCc2nn[nH]n2)c1 | 17 nM | 27 nM | – | ED50 [9]: 10 mg/kg; Inhibition [6]: 42%
7 | c1cc(COc2cccc(-c3nn[nH]n3)c2)cc(OCc2ccc3ccccc3n2)c1 | 5.3 nM | 20 nM | 45% | ED50 [7]: 28 mg/kg
8 | C(=C\c1cccc(-c2nn[nH]n2)c1)/c1cccc(OCc2ccc3ccccc3n2)c1 | 8.5 nM | 20 nM | – | Inhibition [10]: 15%
9 | COc1cc(-c2nn[nH]n2)ccc1COc1cccc(OCc2ccc3ccccc3n2)c1 | 4.3 nM | 9 nM | 45% | Inhibition [11]: 22%
10 | c1cc(CCc2cccc(-c3nn[nH]n3)c2)cc(OCc2ccc3ccccc3n2)c1 | 17 nM | 20 nM | – | ED50 [9]: 24 mg/kg; Inhibition [6]: 44%
11 | COc1cc(-c2nn[nH]n2)ccc1OCc1cccc(OCc2ccc3ccccc3n2)c1 | 16 nM | 36 nM | 9% | –
12 | c1cc(OCc2cccc(-c3nn[nH]n3)c2)cc(OCc2ccc3ccccc3n2)c1 | 16 nM | – | 83% | Inhibition [6]: 45%
13 | COC(=O)c1ccc(COc2cccc(OCc3ccc4ccccc4n3)c2)c(OCc2nn[nH]n2)c1 | 8 nM | 16 nM | 9% | –
14 | O=C(O)c1ccccc1Nc1cccc(OCc2ccc3ccccc3n2)c1 [SR-2640] | – | – | – | IC50 [14]: 23 nM
15 | CCCc1c(OCC(O)COc2ccc3c(=O)cc(C(=O)O)oc3c2CCC)ccc(C(C)=O)c1O (centres undefined) [FPL-55712] | – | 940 nM | – | –
16 | O=C(O)c1cccc(COc2cccc(OCc3ccc4ccccc4n3)c2)c1 | 40 nM | 100 nM | – | Inhibition [15]: 7%; Inhibition [16]: 60%
17 | COc1cc(COc2cccc(OCc3ccc4ccccc4n3)c2)cc(-c2nn[nH]n2)c1 | 7 nM | 6.3 nM | – | ED50 [7]: 38 mg/kg; Inhibition [3]: 17%

More lines, main results first:

Row | Ki [2] | IC50 [4] | SMILES | Inhibition [5] | also measured
18 | 2.5 nM | – | Clc1ccc2ccc(COc3ccc(OCc4ccccc4Cc4nnn[nH]4)cc3)nc2c1 | – | –
19 | 3.4 nM | – | C(=C\c1ccc2ccccc2n1)/c1ccc(OCc2ccccc2Cc2nnn[nH]2)cc1 | – | Inhibition [3]: 80%
20 | 2.2 nM | 2 nM | c1cc(COc2ccc(OCc3ccc4ccccc4n3)cc2)cc(-c2nn[nH]n2)c1 | – | ED50 [7]: 2 mg/kg; Inhibition [3]: 33%
21 | 2.1 nM | 4.2 nM | c1ccc(OCc2nn[nH]n2)c(COc2ccc(OCc3ccc4ccccc4n3)cc2)c1 | – | Inhibition [10]: 45%; Inhibition [3]: 61%
22 | 8 nM | 9 nM | c1cc(COc2ccc(OCc3ccc4ccccc4n3)cc2)cc(OCc2nn[nH]n2)c1 | 27% | ED50 [7]: 2.8 mg/kg
23 | 7.3 nM | 20 nM | c1cc(OCc2ccc(Cc3nnn[nH]3)cc2)cc(OCc2ccc3ccccc3n2)c1 | – | ED50 [7]: 6.8 mg/kg; ED50 [9]: 30 mg/kg
24 | 31 nM | 44 nM | c1ccc2nc(COc3ccc(COc4ccc(-c5nn[nH]n5)cc4)cc3)ccc2c1 | 64% | ED50 [7]: 8 mg/kg
25 | 8 nM | 34 nM | c1cc(COc2ccc(OCc3ccc4ccccc4n3)cc2)cc(Cc2nnn[nH]2)c1 | – | ED50 [7]: 3 mg/kg; Inhibition [3]: 64%
26 | 20 nM | 19 nM | c1cc(OCc2ccc3ccccc3n2)cc(OCc2ccccc2-c2nnn[nH]2)c1 | – | –
27 | 10 nM | 12 nM | c1cc(OCc2ccc(-c3nnn[nH]3)cc2)cc(OCc2ccc3ccccc3n2)c1 | – | ED50 [7]: 6.5 mg/kg; ED50 [9]: 10 mg/kg
28 | 2.9 nM | 14 nM | c1cc(COc2ccc(-c3nn[nH]n3)cc2)cc(OCc2ccc3ccccc3n2)c1 | -9% | –
29 | 7.5 nM | 13 nM | COc1cc(OCc2ccc(OCc3ccc4ccccc4n3)cc2)cc(-c2nn[nH]n2)c1 | – | Inhibition [12]: 26%
30 | 2.2 nM | 8 nM | c1cc(OCc2ccc(OCc3nn[nH]n3)cc2)cc(OCc2ccc3ccccc3n2)c1 | 82% | Inhibition [6]: 59%
31 | 3 nM | 2.7 nM | c1ccc(Cc2nn[nH]n2)c(COc2ccc(OCc3ccc4ccccc4n3)cc2)c1 [RG-12525] | – | ED50 [7]: 4.9 mg/kg; ED50 [9]: 2.2 mg/kg; Kb [13]: 3 nM
32 | 10 nM | 12 nM | c1cc(COc2cccc(OCc3ccc4ccccc4n3)c2)cc(Cc2nnn[nH]2)c1 | – | ED50 [7]: 1.8 mg/kg; ED50 [9]: 10 mg/kg
33 | 8.5 nM | 12 nM | c1ccc2nc(COc3ccc(OCc4ccc(Cc5nnn[nH]5)cc4)cc3)ccc2c1 | – | Inhibition [11]: 34%; ED50 [9]: 30 mg/kg
34 | 22 nM | – | COc1cc(-c2nn[nH]n2)ccc1OCc1ccc(OCc2ccc3ccccc3n2)cc1 | – | –
35 | 2.5 nM | – | Clc1ccc2ccc(/C=C/c3ccc(OCc4ccccc4Cc4nnn[nH]4)cc3)nc2c1 | – | –
36 | 12 nM | 9.5 nM | c1cc(OCc2ccc3ccccc3n2)cc(OCc2ccccc2Cc2nnn[nH]2)c1 | 75% | Inhibition [6]: 17%
